In data set [1] the test system is MT4. The data set can be described thus: Cell culture inhibitory concentration which inhibits 95% spread of HIV infection in cell culture, using HIV-1 IIIB variant and MT-4 T-lymphoid cells. Particulars: Homo sapiens, read-out: CIC95. The format is functional.
For data set [2], the system named is MT4. The data set can be described thus: Cytotoxicity of compound was determined on MT-4 cells. The format is functional, Homo sapiens. Put shortly:
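MT-4 cultures incubated 4 days with inhibitor. Toxicity scored by visual inspection for cytopathic effects: gross morphological changes, altered growth pattern, and metabolic change seen as lack of change in the medium pH indicator. Cell numbers also checked; cells typically double at least 4 times over the 4 days.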

The nature of data set [3]: Peak plasma level of compound (10 mg/kg) administered orally to rats after 60 min was determined. The format is ADME, organism-based. Particulars: rat, po. Further details: dose 10 mg/kg, route oral. Put shortly:
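Rats dosed orally at 10 mg/kg as a 3.0 mg/mL aqueous solution with 1% methylcellulose and 1% DMSO. Plasma concentration followed over time, with Cmax taken as the peak plasma level.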

The target in data set [4] is Human immunodeficiency virus type 1 integrase (Human immunodeficiency virus 1, UniProt Q7ZJM1). The data set can be described thus: Compound was tested for its ability to inhibit the strand transfer of the integration process catalyzed by HIV integrase.

As a reminder, the Cmax is the peak of the concentration-time curve. In general, pIC50 refers to the IC50 on a negative log10 scale, so that one unit is a factor of ten.

pIC50: −log10 of the molar value. Where only a bound is given, the exact number is not on record here.

Sequence of Human immunodeficiency virus type 1 integrase (Q7ZJM1 whole entry): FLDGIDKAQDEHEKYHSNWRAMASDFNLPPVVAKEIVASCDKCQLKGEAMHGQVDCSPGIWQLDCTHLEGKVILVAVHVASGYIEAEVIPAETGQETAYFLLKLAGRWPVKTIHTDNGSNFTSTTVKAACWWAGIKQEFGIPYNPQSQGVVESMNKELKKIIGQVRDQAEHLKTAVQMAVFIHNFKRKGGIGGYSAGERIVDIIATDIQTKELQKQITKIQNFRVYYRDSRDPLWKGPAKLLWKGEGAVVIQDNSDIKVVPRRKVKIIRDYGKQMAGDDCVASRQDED

As for `O=C(c1cccc(Cc2ccccc2)c1)c1ccc2cccnc2c1O`, the IC95 in the data set on MT4 [1] is 5 µM. In the data set with MT4 [2], this molecule gave a Cytotoxicity of 1.25 µM.

In the case of `O=C(c1cc(Cc2ccccc2)cc(CN2CCCS2(=O)=O)c1)c1ncc2cccnc2c1O`, in the data set on MT4 [1], the IC95 amounted to 0.39 µM. Besides, the Cytotoxicity in the data set with MT4 [2] is above 12.5 µM. Moreover, in data set [3], the Cmax stood at 1.17 µM. For the same molecule, the pIC50 in data set [4] is 8.00.

Take `O=C(c1cc(Cc2ccccc2)ccn1)c1ccc2cccnc2c1O`: the IC95 in the data set with MT4 [1] was found to be 2.5 µM. The molecule also had a Cytotoxicity in the data set on MT4 [2] of 2.5 µM. The pIC50 in data set [4] is 7.30.

Take `O=C(O)C(=O)CC(=O)c1cccc(Cc2ccccc2)c1`: in the data set with MT4 [1], the IC95 is 1.11 µM. Also, in the data set with MT4 [2], the Cytotoxicity was above 50 µM. This molecule gave a pIC50 in data set [4] of 8.00.

On to `O=C(c1cccc(Cc2ccccc2)c1)c1ncc2cccnc2c1O`, for which, in the data set with MT4 [1], the IC95 turned out to be 6.2 µM. The same molecule registered a Cytotoxicity in the data set with MT4 [2] of 12.5 µM. Besides, the pIC50 in data set [4] was 7.40.

In the case of `O=c1c2cc(Cc3ccccc3)ccc2oc2ccc(O)c(O)c12`, in the data set on MT4 [1], the IC95 amounted to 6 µM. Moreover, in the data set with MT4 [2], the Cytotoxicity was 3 µM. In data set [4], this molecule showed a pIC50 of 6.22.

`O=C(c1cccc(Cc2ccccc2)c1)c1oc2cccnc2c1O`: the IC95 in the data set with MT4 [1] is above 50 µM. For the same molecule, in the data set with MT4 [2], the Cytotoxicity was found to be 12.5 µM. In data set [4], the pIC50 is 6.00.

(Values after ChEMBL document CHEMBL1145959, “Design and synthesis of 8-hydroxy-[1,6]naphthyridines as novel inhibitors of HIV-1 integrase in vitro and in infected cells” (J Med Chem, 2003).)
